Compound activity: PubChem BioAssay, Broad Institute
CFTR F508del cor: CFTR F508del correction in bronchial cells | activity (quench increase), % at 7.58 µM | CFBE cells, YFP halide quenching; stimulated with forskolin plus potentiator P3; % fluorescence drop versus neutral controls | hit rate 0.36% among 350,000;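 active = mean added fluorescence quench of at least 8% versus neutral control, with both replicates also reaching 8%; inconclusive = only one of the mean or replicate conditions met; inactive = mean below 8% and not both replicates reaching 8%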;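 note: cells transiently co-express mutant CFTR-F508del with the halide-sensitive YFP; corrector assay measuring rescue of mutant channel to the surface after 24 h compound exposure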
ERAP1 inh: ERAP1 (human) enzyme inhibition. Q9NZ08. recombinant ERAP1, Leu-AMC fluorescence, 60 min. inhibition, % at 10.7 µM. hit rate 0.15% among 340,000;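 active = mean replicate inhibition of at least 30%, or all replicates individually reaching that 30% level; inactive = mean below 30% and not every replicate reaching it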;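 note: 0% = neutral control wells and 100% = L-leucinethiol positive control wells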
DENV2 CPE: inhibitors of DENV2 cytopathic effect. CPE inhibition, % at 9.99 µM. hit rate 1.7% among 350,000. DENV2-infected cells, cytopathic effect rescue, plate reader; in the data active = CPE inhibition above about 20%, passing the limit was not always enough; inconclusive = no clear call, values can overlap the other calls; tested in BHK-21 cells;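 note: 0% = median of neutral control wells and 100% = median of positive control wells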
FGF22 binding: binders of recombinant human FGF22 by thermal shift; Q9HCT0; SYPRO orange fluorescence; percent of sucrose octasulfate shift, DMSO zero; activity (Tm shift, normalised), % at 9.99 µM; hit rate 1.5% among 340,000; AID 651658;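 active = mean Tm shift, scaled 0 neutral to 100 positive control, at about 1.3% or above, every replicate too, limit read from the data; inconclusive = no clear call, values can overlap the other calls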
Target sequence (Q9HCT0 whole entry, looked up): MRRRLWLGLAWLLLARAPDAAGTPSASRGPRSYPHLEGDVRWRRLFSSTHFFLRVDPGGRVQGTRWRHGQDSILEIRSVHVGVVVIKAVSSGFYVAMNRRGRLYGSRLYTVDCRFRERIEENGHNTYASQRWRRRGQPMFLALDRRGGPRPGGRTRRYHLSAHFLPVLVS
E-selectin induc: E-selectin induction on HUVECs; P16581; HUVEC E-selectin immunofluorescence imaging; normalized: neutral wells 0, TNF-alpha wells 100; activation, % at 7.58 µM; hit rate 0.37% among 260,000; AID 686992;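 active = mean E-selectin-positive cell signal at least 10% of the positive control, reached in at least 60% of replicates, without over 20% cell loss; inconclusive = no rule given, readout overlaps actives, possibly toxicity-flagged; inactive = the rest, including those meeting only one limit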
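assay system = HUVEC, human umbilical vein endothelial cells | input = 3,000 HUVEC seeded per well | medium = EGM-2 growth medium on 0.1% gelatin-coated wells | dosing = one compound dose added by pin transfer | signal = immunofluorescence imaging | read-out basis = % PE-positive cells | control set = TNF-alpha, DMSO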
Numbers without * were called inactive; ? = inconclusive; · = no result shown. An excerpt weighted towards active compounds, which were near 3.7% of everything screened.

SMILES	CFTR F508del cor	ERAP1 inh	DENV2 CPE	FGF22 binding	E-selectin induc
Cc1cc(C(=O)Nc2cccc3c2O[C@H](CN(C)C(=O)Nc2cccc4ccccc24)[C@@H](C)CN([C@@H](C)CO)C3=O)n(C)n1	-3	·	·	·	0
N#Cc1ccc(-c2ccc([C@@H]3[C@@H]4CN(Cc5cocn5)C[C@H]3N4)cc2)cc1	6	·	99*	0	0
Cc1ccc(S(=O)(=O)Nc2ccc3c(c2)C(=O)N([C@H](C)CO)C[C@H](C)[C@H](CN(C)C(=O)NC2CCCCC2)OCCCC[C@H](C)O3)cc1	2	0	12	0	0
CCOC(=O)c1ccc(NC(=O)c2c(NC(=O)CCC(=O)O)sc3c2CCCCC3)cc1	·	13	7	44*	·
CCOC(=O)CSc1ccc(C(=O)Nc2ccc(OC)cc2)cn1	-6	1	-1	43*	·
COc1ccc(NC(=O)Nc2ccc3c(c2)C(=O)N([C@H](C)CO)C[C@H](C)[C@H](CN(C)Cc2ccc(C(=O)O)cc2)OCCCC[C@H](C)O3)cc1	0	0	?	0	0
COc1ccc(S(=O)(=O)Nc2ccc3c(c2)CC(=O)N([C@H](C)CO)C[C@@H](C)[C@H](CN(C)Cc2ccc(Cl)c(Cl)c2)O3)cc1	1	4	38*	0	0
O=C1c2cccc3cccc(c23)C(=O)N1c1ccccc1Cl	1	1	9	0	0
Cc1ccc(S(=O)(=O)N(C)C[C@@H]2Oc3ccc(NC(=O)CCCCCC(=O)Nc4ccccc4N)cc3C(=O)N([C@@H](C)CO)C[C@H]2C)cc1	-3	1	-17	-1	0
CN(C)C(=O)C[C@H]1CC[C@H]2[C@@H](COC[C@@H](O)CN2C(=O)c2ccncc2)O1	-2	0	13	0	0
Cc1ccc(NS(=O)(=O)c2ccc(C(=O)NCCCN3CCCC3=O)cc2)cc1	1	2	103*	0	0
CCC(=O)Nc1ccc2c(c1)C(=O)N(C)[C@H]1CC[C@@H](CC(=O)N[C@@H](C)c3ccccc3)O[C@H]1CO2	-1	0	71*	0	0
COc1ccc(S(=O)(=O)Cc2ccc(C(=O)NC3CC3)o2)cc1	0	0	24*	0	·
COc1ccc(N2CCN(C(=O)CSc3ccc(C)cc3)CC2)cc1	3	1	8	44*	5
CCOCCn1c(N2CCN(c3ccccc3)CC2)nc2c1c(=O)[nH]c(=O)n2C	0	3	-3	43*	2
COc1ccc2c3c([nH]c2c1)[C@H](CO)N(Cc1cccc(F)c1)CC31CN(Cc2ccccn2)C1	-3	-1	23*	0	0
CCCNC(=O)Nc1ccc2c(c1)OC[C@@H](C)N(CCC(F)(F)F)C[C@@H](C)[C@@H](OC)CN(C)C2=O	-2	·	-3	0	0
Nc1ncnc2c1ncn2C1OC(CO)C(O)C1O (stereo not drawn)	2	-2	?	43*	5
Cc1ccc(NC(=O)C(C)OC(=O)Cc2c[nH]c3ccccc23)cc1 (stereo not drawn)	1	-3	6	1	·
C=CCNc1nc(C(=O)OCC(=O)NCc2ccccc2OC)cs1	2	0	66*	0	·
COc1ccc2c3c([nH]c2c1)[C@@H](CO)NCC31CN(S(=O)(=O)c2ccccc2)C1	1	·	-5	0	1
Nc1ccc(NC2C[C@@H](C(=O)O)NC2=O)cc1 (stereo partly drawn)	1	2	1	43*	·
Cn1cccc2[nH]c(=O)nc1-2	-1	89*	10	0	0
CC(=O)N1[C@@H](CO)[C@@H](c2ccccc2)[C@@H]1CN(C(=O)c1cccc(F)c1)C(C)C	2	2	-4	-1	0
C[C@H](CO)N1C[C@H](C)[C@@H](CN(C)C)Oc2cc(Br)ccc2S1(=O)=O	-3	1	5	0	0
SMILES	CFTR F508del cor	ERAP1 inh	DENV2 CPE	FGF22 binding	E-selectin induc
CCCNC(=O)N1CC2(C1)[C@H](c1ccccc1)[C@H](CO)N2C(=O)C1CCCCC1	4	0	65*	0	0
COc1ccc(-c2nc(S(=O)(=O)c3ccccc3)c(N3CCN(C)CC3)o2)cc1	0	2	-9	46*	0
CC(=O)NC[C@@H]1[C@@H](c2ccc(-c3ccccc3F)cc2)[C@H](CO)N1C(C)=O	-3	4	-10	0	0
COc1cc(OC)c2c(-c3cccc(-c4ccc(OC)c(OC)c4)c3)cc(=O)oc2c1	9.2*	·	-1	0	1
Cc1ccc(S(=O)(=O)N(C)C[C@H]2OCCCC[C@@H](C)Oc3ccc(NC(=O)CCCN(C)C)cc3C(=O)N([C@@H](C)CO)C[C@H]2C)cc1	1	-3	-3	0	·
Cc1ccc(S(=O)(=O)Nc2ccc3c(c2)C(=O)N([C@H](C)CO)C[C@@H](C)[C@@H](CN(C)C(=O)NC2CCCCC2)OCCCC[C@H](C)O3)cc1	1	0	4	-1	0
O=C(Cc1c(Sc2ccccc2)c2ccccc2n1Cc1ccccc1)NCCO	0	-3	-5	43*	0
COc1cc2c(c(OC)c1OC)[C@@]1(c3ccccc3)CCCCC[C@H]1[C@@H]2NC(=O)C(F)(F)F	-2	4	-2	0	0
Cc1noc(C)c1S(=O)(=O)Nc1ccc2c(c1)C(=O)N([C@@H](C)CO)C[C@@H](C)[C@H](CN(C)C(=O)Nc1ccccc1)OCCCC[C@@H](C)O2	-1	0	97*	0	1
CC(=O)/C(C#N)=C1\NC(=O)C(Cc2ccc(C)c(Cl)c2)S1 (stereo not drawn)	?	-1	87*	0	·
CN1CCN(C(=O)C[C@H]2C[C@@H]3c4cc(NC(=O)C5CCC5)ccc4O[C@@H]3[C@H](CO)O2)CC1	-4	-1	0	0	1
Cc1cc(C(=O)NN=C2CCCC2)c2ccccc2n1	0	4	-5	0	·
COc1ccccc1C(=O)NCCC(=O)N1CCN(C(C)=O)CC1	2	3	50*	0	·
Cc1ccc(S(=O)(=O)NCC[C@@H]2CC[C@@H](NC(=O)C3CCOCC3)[C@H](CO)O2)cc1	-4	0	-6	0	0
CC(C)c1cn(CC[C@@H]2CC[C@H](NS(=O)(=O)c3ccccc3)[C@@H](CO)O2)nn1	1	2	-2	0	0
COc1ccccc1C(=O)NCCC(=O)NCCOc1ccccc1	-1	-5	-7	0	0
COc1ccc2c3c([nH]c2c1)[C@H](CO)N(C(=O)c1ccc(F)cc1)CC31CN(C(=O)Nc2ccc(F)cc2)C1	-1	·	?	·	0
Cc1nn(C)cc1NC(=O)C[C@H]1CC[C@@H]2[C@H](COc3ccc(NC(=O)C4CCOCC4)cc3C(=O)N2C)O1	·	-1	2	0	0
C/C=C/c1ccc2c(c1)[C@H]1[C@H](CCN1C(=O)C1CC1)[C@@H](CO)N2	-1	-1	7	·	0
CCOC(=O)c1ccc(NC(=O)C2CC3CCC2C3)cc1 (stereo not drawn)	-3	-1	11	0	·
